# Screening results as filed in PubChem.
# TMEM16A inh = inhibitors of mouse TMEM16A calcium-activated chloride channel. HEK293 TMEM16A/YFP iodide influx fluorescence, ionomycin. normalized B-score (activity score, 25-100; higher = stronger inhibition) at 10 µM. Q8BHY3. 310,000 compounds, 1.2% hits;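 active = ratio plate-corrected score three or more library SD toward inhibition, starting fluorescence score within five deviations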;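 note: score derived from kinetic fluorescence span divided by baseline fluorescence per well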
# Target sequence (Q8BHY3 whole entry, looked up): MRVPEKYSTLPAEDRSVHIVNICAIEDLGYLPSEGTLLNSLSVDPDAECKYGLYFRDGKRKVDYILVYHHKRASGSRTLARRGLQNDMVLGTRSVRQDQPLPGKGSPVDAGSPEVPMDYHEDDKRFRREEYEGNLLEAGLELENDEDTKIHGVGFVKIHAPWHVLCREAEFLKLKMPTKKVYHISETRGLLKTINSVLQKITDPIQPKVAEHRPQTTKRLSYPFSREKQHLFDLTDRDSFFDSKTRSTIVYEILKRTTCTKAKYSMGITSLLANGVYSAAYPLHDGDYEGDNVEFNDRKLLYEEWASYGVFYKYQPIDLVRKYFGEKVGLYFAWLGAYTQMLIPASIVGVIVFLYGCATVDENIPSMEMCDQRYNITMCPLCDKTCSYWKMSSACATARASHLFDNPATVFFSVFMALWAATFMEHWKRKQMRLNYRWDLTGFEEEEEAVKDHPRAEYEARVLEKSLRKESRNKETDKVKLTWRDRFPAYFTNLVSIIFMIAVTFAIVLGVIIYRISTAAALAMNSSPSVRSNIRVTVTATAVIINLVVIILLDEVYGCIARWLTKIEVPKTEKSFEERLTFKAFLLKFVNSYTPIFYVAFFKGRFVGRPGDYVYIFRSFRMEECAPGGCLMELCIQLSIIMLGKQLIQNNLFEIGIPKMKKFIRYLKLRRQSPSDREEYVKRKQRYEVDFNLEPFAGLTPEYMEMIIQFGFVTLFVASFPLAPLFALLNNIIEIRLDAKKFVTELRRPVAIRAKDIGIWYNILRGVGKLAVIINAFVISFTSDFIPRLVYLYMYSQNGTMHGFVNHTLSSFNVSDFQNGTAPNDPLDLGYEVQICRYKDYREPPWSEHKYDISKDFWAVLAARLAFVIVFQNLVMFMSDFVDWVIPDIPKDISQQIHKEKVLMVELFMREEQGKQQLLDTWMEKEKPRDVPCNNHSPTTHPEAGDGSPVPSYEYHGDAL
# IMP-1 inhibitor = blocks Pseudomonas aeruginosa IMP-1 metallo-beta-lactamase; purified IMP-1, nitrocefin hydrolysis, epi-absorbance fluorescence; inhibition, % at 5.6 µM; 290,000 compounds, 0.45% hits; AID 1556;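 active = inhibition above the mean plus 3 SD of all compounds in the same screening run, cut at about 4.5% in these data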;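 note: 0% = IMP-1 with DMSO and 100% = DMSO wells lacking enzyme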
#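 System: purified IMP-1 / Input: IMP-1 dispensed at 0.2 nM / Medium: 50 mM HEPES pH 7.1, 50 µM ZnSO4, 0.05% Brij 35 / Timing: 15 min enzyme–compound preincubation, then 25 min nitrocefin reaction, 25 °C / Technique: plate fluorescence quenching by hydrolysis product, ex 480/em 530 nm / Repeats: singlicate testing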
# ANO1 activ = activates or potentiates the mouse TMEM16A chloride channel | Q8BHY3 | HEK293 TMEM16A/YFP-H148Q/I152L, iodide quench fluorescence; stronger effect = lower value | B-score at 10 µM | 340,000 compounds, 0.3% hits | AID 623877;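 active = fluorescence-ratio B-score plate-corrected deviation score at least 3 library SD below zero, with starting fluorescence score within 5 deviations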;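 note: channel opened by trigger with iodide after compound preincubation; score built on the fluorescence ratio of max minus min over baseline; more negative score means more quench and so TMEM16A activation or potentiation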
# VIM-2 inh = inhibitors of Pseudomonas aeruginosa VIM-2 metallo-beta-lactamase | purified VIM-2, nitrocefin hydrolysis, epi-absorbance fluorescence | inhibition, % at 5.6 µM | 290,000 compounds, 0.89% hits;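 active = inhibition above the mean of all tested compounds plus 3 SD, cutoff set per screening run, cut at about 7.5% in these data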;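 note: red hydrolysis product quenches plate fluorescence so inhibitors raise well fluorescence; 0% = enzyme with DMSO and 100% = DMSO without enzyme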
# CHT PAM = human CHT allosteric activation | Q9GZV3 | CHT-expressing cells, membrane potential dye, choline EC20; stronger effect = higher value; LV-AA mutant CHT in HEK293 cells | B-score at 10 µM | 310,000 compounds, 0.49% hits | AID 488977;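 active = initial fluorescence not abnormally high and integrated response B-score, plate-corrected, over 3 SD above library mean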
# CHT inh = inhibits the human high affinity choline transporter; Q9GZV3; CHT-expressing cells, membrane potential dye, choline response; stronger effect = lower value; B-score at 10 µM; 310,000 compounds, 0.86% hits; AID 488975;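 active = B-score over 3 SD under the library average, and starting fluorescence ratio not unusually high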;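 note: choline stimulus applied at its EC90 after an EC20 pre-addition; B-score computed on integrated fluorescence ratio after choline addition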
# CHT block conf = human CHT inhibition, confirmatory screen | 2,400 compounds, 70% hits | CHT-expressing cells, choline membrane potential dye; LV-to-AA substituted CHT, HEK293 cells | CHT activity remaining % of control (stronger effect = lower value), % at 10 µM | shares compounds with CHT inh;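 active = choline transporter activity left, mean of duplicates at 10 µM, below buffer-only control mean minus 3 SD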;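 note: depolarization triggered by choline at its EC90 following an EC20 pre-addition; 0% = hemicholinium-3 full block and 100% = buffer-only control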
# HEK293 MPD ctr = activity in parental HEK293 cells lacking CHT | membrane potential dye, choline response; active = decrease or increase beyond buffer ±3SD | AID 493222 | shares compounds with CHT inh | membrane potential ratio readout (active if shifted either direction beyond buffer ±3SD; no single direction) at 10 µM | 2,400 compounds, 4% hits;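 note: parental cells lack the transporter so any hit is non-specific; ratio is peak minus trough fluorescence over baseline after EC90 choline challenge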
# * = called active by the depositor; i = inactive; · = no result given. Rows were chosen to be rich in hits. Some 3.4% of all compounds tested hit in one or more screens of this group.
SMILES,TMEM16A inh,IMP-1 inhibitor,ANO1 activ,VIM-2 inh,CHT PAM,CHT inh,CHT block conf,HEK293 MPD ctr
COC(=O)C1CCN(C(=O)COC(=O)c2oc3ccc(OC)cc3c2C)CC1,i,-0.7,i,0.6,i,i,·,·
CS(=O)(=O)N1CCc2cc(S(=O)(=O)N3CCCCC3)ccc21,i,-2.5,i,-1.7,i,-7.45*,i,i
O=C(CSCc1cnn(-c2ccccc2)c1-n1cccc1)NCc1cccs1,i,-3.0,i,-1.3,i,-6.55*,i,i
CN(CC(=O)N1CCN(c2ccccc2)CC1)C1CCCc2ccccc21 (configuration not stated),i,-7.0,i,-2.1,i,i,·,·
O=[N+]([O-])C(/C=C(\Cl)[N+](=O)[O-])=C1N(Cc2ccc(Cl)nc2)CCN1Cc1ccc(Cl)nc1,i,-2.0,i,-1.2,i,i,·,·
COc1ccc(C(=O)c2ccc(Cl)cc2)cc1,i,-3.5,i,-3.9,i,i,·,·
O=C(C1=NNCC1c1ccccc1)C1OC1c1ccccc1 (configuration not stated),i,-2.8,i,-0.6,i,i,·,·
CCc1c(C)[nH]c2ccccc2c1=O,i,-3.0,·,-8.4,i,-5.22*,62.8%*,i
c1cc(Nc2ncnc3sccc23)cc(-c2nnc3n2CCCCC3)c1,i,-3.2,i,0.6,i,-6.01*,56.5%*,i
CC(=O)N1CCC(C(=O)OCc2ccccc2F)(c2ccccc2)CC1,i,-0.4,i,-0.7,i,i,·,·
Cc1cccc(C)c1OCc1cc(C(=O)N2CCN(C3CCCC3)CC2)no1,i,-2.0,i,-1.7,i,-6.26*,52.5%*,i
CC(=O)Oc1cc(C(=O)OCC(=O)NC23CC4CC(CC(C4)C2)C3)cc(OC(C)=O)c1OC(C)=O,·,·,i,·,·,·,·,·
CCN(CC)CCCNC(=O)C1CCN(C(=O)c2oc3cc4sc(N(C)C)nc4cc3c2C)CC1,i,-0.1,i,7.6,i,i,·,·
Cc1cccc(NC(=O)Cc2ccc(F)cc2)c1,i,-2.4,i,-2.3,i,i,·,·
O=C(NC1CCCCCCC1)c1ccc(CNc2c(N3CCOCC3)c(=O)c2=O)cc1,i,-3.0,i,-0.7,i,-9.37*,12.8%*,i
O=C(O)c1ccc(NC2=Nc3cccc4cccc2c34)cc1,·,-1.8,i,-2.5,·,·,·,·
CCCC(=O)c1ccc(N2CCN(C(=O)c3ccc(Br)cc3)CC2)c(F)c1,i,-0.7,i,-0.8,i,i,·,·
CCOC(=O)/C=C1\NC(=O)CS1,i,-0.5,i,-3.1,i,i,·,·
Cn1c(-c2sc3ccccc3c2Cl)n[nH]c1=S,i,-2.3,i,1.3,i,-5.06*,50.1%*,i
COc1ccc(CNS(=O)(=O)c2ccc(Br)s2)cc1,i,-1.9,·,0.9,i,i,·,·
c1cncc(CNc2ncnc3sc4c(c23)CCCC4)c1,i,-1.0,i,1.1,i,i,·,·
COc1ccc(/C=C/C(=O)Oc2cc(O)cc(O)c2)cc1,i,-1.6,i,-0.4,i,-6.6*,i,i
O=C(O)c1cc([N+](=O)[O-])cc([N+](=O)[O-])c1N1CCN(c2cccc(C(F)(F)F)c2)CC1,i,-1.7,i,-1.8,i,-5.27*,i,i
COc1ccc(N2CCN(S(=O)(=O)c3cn(C)c(=O)n(C)c3=O)CC2)cc1,i,-0.5,i,-1.8,i,-5.26*,i,i
N#Cc1ccccc1Sc1ccccc1C(=O)OCC(N)=O,i,-1.5,i,-1.8,i,i,·,·
SMILES,TMEM16A inh,IMP-1 inhibitor,ANO1 activ,VIM-2 inh,CHT PAM,CHT inh,CHT block conf,HEK293 MPD ctr
O=C(OCc1nc2ccsc2c(=O)[nH]1)c1cc(Br)c(Br)s1,i,·,i,·,i,-7.66*,63.8%*,i
CC1(C)Cc2c(cnn2-c2cccc(F)c2)C(NC(=O)CSc2ccncc2)C1 (configuration not stated),i,-3.4,i,-2.2,i,i,·,·
CC(=O)Nc1cccc(C(=O)OC(C)C(=O)Nc2ccc(S(=O)(=O)N3CCCC3)cc2)c1 (configuration not stated),i,·,i,·,i,-6.91*,63.3%*,i
CCc1cc(=O)oc2c3c(cc(OCC(=O)NCCN4CCOCC4)c12)OC(C)(C)CC3,i,-0.3,i,4.6,i,i,·,·
CCC(C(=O)NCCCN1CCN(C)CC1)n1nc(C)c2sc3ccccc3c2c1=O (configuration not stated),i,-3.4,i,0.2,i,i,·,·
Cc1cc(OCC(=O)OCC(=O)Nc2ccc(Cl)cn2)ccc1Cl,·,·,i,·,·,·,·,·
COc1cc2c(cc1OC)C(C)N(C(=O)c1cc(Cl)nc(Cl)c1)CC2 (configuration not stated),i,-2.6,i,-1.3,i,i,·,·
CC1CCN(S(=O)(=O)c2nnc(NC(=O)c3cccc([N+](=O)[O-])c3)s2)CC1,i,-2.6,i,-2.4,i,-9.58*,60.3%*,i
c1ccc(CCc2nn3c(Cc4ccccc4)nnc3s2)cc1,i,-2.5,i,-3.2,i,-5.37*,56.2%*,i
O=S(=O)(NCc1csc(-c2cccs2)n1)c1cccc(C(F)(F)F)c1,i,-3.3,i,-1.2,i,-5.49*,53.8%*,i
N#CC1(NC(=O)COC(=O)c2ccccc2SCC(=O)N2CCCC2)CCCCC1,i,-0.7,i,-0.1,i,i,·,·
CCN1CCCC1CNC(=O)c1ccc2c(c1)N(Cc1cccc(Cl)c1)C(=O)c1ccccc1S2(=O)=O (configuration not stated),i,-0.2,i,-0.8,i,-11.7*,27.5%*,i
Cn1cc(S(=O)(=O)N2CCN(c3ccccc3)CC2)c(=O)n(C)c1=O,i,-0.1,i,-0.2,i,i,·,·
CC1=NN(c2ccccc2)C(=O)/C1=C/c1c(O)n(-c2ccc(F)cc2)[nH]c1=O,i,-4.0,i,-1.2,i,-5.92*,54.3%*,i
Cn1ncc2c(N3CCN(c4ccccc4F)CC3)ncnc21,i,2.1,i,2.9,i,i,·,·
Cc1cc(NC(=O)CSc2ncc(C(=O)O)n2-c2ccc(F)cc2)no1,·,·,i,·,·,·,·,·
